# An excerpt weighted towards active compounds, which were near 1.3% of everything screened.
# proCasp3 act: activators of human procaspase-3 D3A mutant, primary screen, biochemical, absorbance, PC-3 D3A mutant, single concentration | Caspase-3 (Homo sapiens), P42574 | recombinant procaspase-3 D3A, Ac-DEVD-pNA absorbance 405 nm | activation, % at 8.5 µM | 330,000 compounds, 0.11% hits | AID 463141, 2010;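 active means activation above the mean of all tested compounds plus 3 SD, cut at about 21% in these data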;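 further: 0% = DMSO alone and 100% = DMSO wells spiked with extra 5 µM PC-3 D3A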
# Target sequence (P42574 whole entry D9A/D28A/D175A): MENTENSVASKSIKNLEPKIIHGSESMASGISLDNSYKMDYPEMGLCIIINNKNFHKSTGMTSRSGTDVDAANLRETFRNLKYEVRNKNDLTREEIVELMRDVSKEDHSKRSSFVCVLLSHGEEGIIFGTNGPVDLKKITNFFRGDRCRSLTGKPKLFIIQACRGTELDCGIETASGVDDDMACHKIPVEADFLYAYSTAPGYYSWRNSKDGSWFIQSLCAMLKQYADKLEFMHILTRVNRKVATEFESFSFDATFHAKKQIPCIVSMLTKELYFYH
#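 assay system = Procaspase-3 D3A mutant | signal = absorbance at 405 nm, 0 and 120 min | times = 1 h preincubation plus 2 h reaction at 25 °C | repeats = single replicate | read-out = % activation between DMSO and enzyme-spiked controls | medium = Zinc-free HEPES saline buffer with Triton X-100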
# CHT inh: inhibitors of human choline transporter CHT; High affinity choline transporter 1 (Homo sapiens), Q9GZV3; CHT-expressing cells, membrane potential dye, choline response; active compounds read low; B-score at 10 µM; 310,000 compounds, 0.86% hits; AID 488975, 2010;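 active means B-score over 3 SD under the library average, and starting fluorescence ratio not unusually high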;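 further: choline stimulus applied at its EC90 after an EC20 pre-addition; B-score computed on integrated fluorescence ratio after choline addition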
# proCasp7 act: procaspase-7 activators, primary screen, counter-screen for procaspase-3 activator project, biochemical, absorbance, HTS, human; Caspase-7 (Homo sapiens), P55210; recombinant procaspase-7, Ac-DEVD-pNA absorbance 405 nm; D23A/D198A/D206A triple mutant, cannot self-cleave; scale: DMSO 0, 5 µM enzyme 100; activation, % at 8.5 µM; 330,000 compounds, 0.093% hits; AID 463210, 2010;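 active means percent activation above the screen-wide mean plus 3 SD, cut at about 25% in these data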
#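 Replicates: singlicate. Assay system: Procaspase-7 triple mutant (PC-7 D3A). Signal: 405 nm absorbance of p-nitroaniline. Times: 1 h preincubation, 2 h reaction. Buffer or medium: Zinc-free HEPES pH 7.4 with 300 mM NaCl, 0.01% Triton X-100. Also added: DEVD-pNA substrate. Benchmarks: DMSO wells as 0%, DMSO with 5 µM added PC-7 as 100%.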
# CHT allo act: CHT positive allosteric modulators, primary screen, cell-based, membrane potential dye, choline EC20. High affinity choline transporter 1 (Homo sapiens), Q9GZV3. CHT-expressing cells; active compounds read high; LV-AA mutant CHT in HEK293 cells. B-score at 10 µM. 310,000 compounds, 0.49% hits. AID 488977, 2010;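 active means initial fluorescence not abnormally high and integrated response B-score, plate-corrected, over 3 SD above library mean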
# CHT inh conf: CHT inhibitors, confirmation, cell-based, membrane potential dye, duplicate; CHT activity remaining % of control (active compounds read low), % at 10 µM; shares compounds with CHT inh; AID 493221, 2011; CHT-expressing cells, choline membrane potential dye; LV-to-AA substituted CHT, HEK293 cells; 2,400 compounds, 70% hits;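 active means choline transporter activity left, mean of duplicates at 10 µM, below buffer-only control mean minus 3 SD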;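 further: depolarization triggered by choline at its EC90 following an EC20 pre-addition; 0% = hemicholinium-3 full block and 100% = buffer-only control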
# HEK293 CHT ctr: membrane potential effects in parental HEK293, counter-screen for CHT inhibitor project, cell-based, membrane potential dye. shares compounds with CHT inh. choline response; active = decrease or increase beyond buffer ±3SD. membrane potential ratio readout (active if shifted either direction beyond buffer ±3SD; no single direction) at 10 µM. 2,400 compounds, 4% hits. AID 493222, 2011;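 further: parental cells lack the transporter so any hit is non-specific; ratio is peak minus trough fluorescence over baseline after EC90 choline challenge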
# * marks the source's active call; other numbers are inactive results; i = inactive; . = not tested or not shown.
SMILES,proCasp3 act,CHT inh,proCasp7 act,CHT allo act,CHT inh conf,HEK293 CHT ctr
CC(C)C[C@@H](CO)N1CCN(Cc2ccccc2)CCC1=O,1,i,8,i,.,.
COc1ccccc1CNC(=O)C(CCSC)NC(=O)c1cccc(S(=O)(=O)N2CCOCC2)c1 (stereo unspecified),12,.,2,.,.,.
Cc1cccc(C)c1-n1cccc1/C=C1/C(=N)N2C(=NC1=O)SN=C2S(C)(=O)=O,-2,-5.5*,-3,i,50%*,i
O=C(Cc1cccc(C(F)(F)F)c1)Nc1ccccc1,-1,i,-9,i,.,.
CCn1c(SCc2nc3scc(-c4ccccc4)c3c(=O)[nH]2)nnc1-c1cccs1,1,-7.3*,-12,i,i,i
COc1ccc(C)cc1NC(=O)c1ccccc1NS(=O)(=O)c1ccc(Cl)s1,3,-7.5*,10,i,15%*,i
COc1ccccc1C(=O)Nc1onc(C)c1C#N,-1,-6.4*,-2,i,i,i
OC(CN1CCCCC1)Cn1c2ccccc2c2ccccc21 (stereo unspecified),-6,i,-5,i,.,.
CS(=O)(=O)N(CC(=O)Nc1ccc(S(=O)(=O)N2CCCC2)cc1)c1ccccc1,8,i,1,i,.,.
C/C(=N\OCC(=O)Nc1ccccc1C(=O)O)c1cccs1,-1,-6.2*,-1,i,44%*,i
COc1ccc(C(=O)N/N=C/c2sc3ccccc3c2O)cc1,-15,i,4,i,.,.
CCCC(=O)Nc1nnc(SCC(=O)NC2CC2)s1,4,i,3,i,.,.
O=C(NC(=S)NCCOCc1ccc(Cl)cc1)c1cccnc1,2,i,-8,i,.,.
CCCc1nnc(NC(=O)c2nc(S(=O)(=O)Cc3cccc(C)c3)ncc2Cl)s1,-5,-5.2*,0,i,30%*,i
CCC(Oc1ccccc1)C(=O)Nc1nnc(C(F)(F)F)s1 (stereo unspecified),3,-5.1*,-1,i,i,i
CC(Oc1ccc(Cl)cc1Cl)C(=O)Nc1ccc(S(=O)(=O)Nc2cnc3ccccc3n2)cc1 (stereo unspecified),2,-9.9*,5,i,46%*,i
NS(=O)(=O)c1ccc(CCNCc2cc(Cl)ccc2OCc2ccccc2)cc1,6,-6.5*,10,i,50%*,i
CC(C)(C)NS(=O)(=O)c1cc(C(=O)Nc2sccc2C#N)ccc1Cl,-3,-5.3*,7,i,i,i
C/C(=N\NC(=O)c1ccoc1C)c1cccc2ccccc12,5,-7.6*,-1,i,i,i
CCC(Sc1nnc(-c2ccc(C)c(Cl)c2)n1CC)C(=O)Nc1nccs1 (stereo unspecified),-12,-5.9*,-4,i,50%*,i
CCOC(=O)N1CCN(C(=O)c2oc3ccc(S(=O)(=O)N4CCCCCC4)cc3c2C)CC1,11,-6.2*,1,i,67%*,i
CN(c1ccccc1)S(=O)(=O)c1nnc(NC(=O)C2CCCCC2)s1,-3,i,1,i,.,.

# High-throughput results: PubChem BioAssay, several laboratories
